# In ChEMBL document CHEMBL1667822, “Selective antagonists of mouse trace amine-associated receptor 1 (mTAAR1): discovery of EPPTB (RO5212773)” (Bioorg Med Chem Lett, 2011):
# Experiments:
# [1] = biological target: T1, Trace amine-associated receptor 1 (Mus musculus, UniProt Q923Y8); experiment: Inhibition of mouse TAAR1
# [2] = biological target: T2, Trace amine-associated receptor 1 (Homo sapiens, UniProt Q96RJ0); experiment: Antagonist activity at human TAAR1 assessed as reversal of endogenous beta-PEA effect; assay type: functional
# T2 sequence (Q96RJ0 whole entry): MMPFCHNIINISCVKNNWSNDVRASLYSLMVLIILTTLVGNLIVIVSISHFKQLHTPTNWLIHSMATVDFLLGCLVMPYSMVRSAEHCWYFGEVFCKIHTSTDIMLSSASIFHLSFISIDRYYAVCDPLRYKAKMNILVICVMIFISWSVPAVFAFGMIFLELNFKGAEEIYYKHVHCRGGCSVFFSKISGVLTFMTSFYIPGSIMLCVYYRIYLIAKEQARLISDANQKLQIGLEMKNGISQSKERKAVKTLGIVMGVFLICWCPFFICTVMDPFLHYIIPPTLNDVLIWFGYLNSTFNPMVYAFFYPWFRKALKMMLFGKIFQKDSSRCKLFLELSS
# Summary of the method: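 In vitro cAMP functional assay with antagonism read as reversal of the response to the endogenous agonist beta-PEA. Efficacy was scaled so that 100% equals 0% minimum stimulation. Residual beta-PEA stimulation was taken at the highest test-compound concentration. Values are means of at least two independent experiments, with duplicates typically within a twofold margin.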
# [3] = biological target: T1, Trace amine-associated receptor 1; experiment: Antagonist activity at mouse TAAR1 assessed as reversal of endogenous beta-PEA effect; assay type: functional
# Summary of the method: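 Mouse TAAR1 antagonist dose–response run as an in vitro cAMP functional assay. Efficacy is the reversal of the effect of the endogenous agonist β-PEA, with 100% efficacy defined as 0% min% stim. Values are averages of at least two independent experiments.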
# [4] = biological target: Trace amine-associated receptor 1 (Rattus norvegicus, UniProt Q923Y9); experiment: Antagonist activity at rat TAAR1 assessed as reversal of endogenous beta-PEA effect; assay type: functional
# Summary of the method: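 cAMP functional assay in vitro measuring reversal of the effect of endogenous agonist beta-PEA; 100% antagonistic efficacy defined as 0% min% stimulation. Residual stimulation by beta-PEA recorded at the maximum test-compound concentration. Values are the average of at least two independent experiments; duplicates typically within a twofold margin.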
# [5] = Cmax in mouse at 5 mg/kg, ip; assay type: ADME, organism-based; parameters: dose 5 mg/kg, route intraperitoneal; details: in vivo
# Summary of the method: (§1)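 Single-dose pharmacokinetics in mice comparing parenteral routes: intravenous at 2.5 mg/kg and intraperitoneal at 5 mg/kg. Plasma concentrations were followed over time. Bioavailability was derived for the ip route, and Cmax was taken from the ip plasma profile.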
# [6] = Bioavailability in mouse at 5 mg/kg, ip; assay type: ADME, organism-based; details: in vivo; summary of the method: as §1
# [7] = Ratio of drug level in brain to plasma in mouse at 5 mg/kg, ip; assay type: ADME, organism-based; parameters: dose 5 mg/kg, route intraperitoneal; details: read-out: BPR
# Summary of the method: (§2)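 Single-dose pharmacokinetics in mice with parenteral dosing, either 2.5 mg/kg iv or 5 mg/kg ip. Drug levels were measured in plasma, with brain exposure taken as the brain/plasma concentration ratio.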
# [8] = Volume of distribution at steady state in mouse at 2.5 mg/kg, iv; assay type: ADME, organism-based; parameters: dose 2.5 mg/kg, route intravenous; details: in vivo, read-out: Vdss; summary of the method: as §2
# [9] = biological target: Nociceptin receptor (Homo sapiens) (UniProt P41146); experiment: Displacement of [3H]nociceptin from human recombinant ORL1 receptor expressed in H recombinant HEK293 cells; assay type: cell-based; details: concentration not given here
# [10] = biological target: Mu-type opioid receptor (Homo sapiens) (UniProt P35372); experiment: Displacement of [3H]DAMGO from human recombinant mu opioid receptor expressed in HEK293 cells; assay type: cell-based; details: concentration not given here
# [11] = biological target: Kappa-type opioid receptor (Rattus norvegicus) (UniProt P34975); experiment: Displacement of [3H]U69593 from rat recombinant kappa opioid receptor expressed in CHO cells; assay type: cell-based; details: concentration not given here
# [12] = biological target: Neuropeptide Y receptor type 2 (Homo sapiens) (UniProt P49146); experiment: Displacement of [125I]peptide YY from human recombinant Y2 receptor expressed in KAN-TS cells; assay type: cell-based; details: concentration not given here
# [13] = biological target: Neuropeptide Y receptor type 1 (Homo sapiens) (UniProt P25929); experiment: Displacement of [125I]peptide YY from human recombinant Y1 receptor expressed in […] cell; details: concentration not given here
# [14] = biological target: Neuromedin-K receptor (Homo sapiens) (UniProt P29371); experiment: Displacement of [3H]SR 142801 from human recombinant NK3 receptor expressed in CHO cells; assay type: cell-based; details: concentration not given here
# [15] = biological target: Muscarinic acetylcholine receptor M3 (Homo sapiens) (UniProt P20309); experiment: Displacement of [3H]4-DAMP from human recombinant muscarinic M3 receptor expressed in CHO cells; assay type: cell-based; details: concentration not given here
# [16] = biological target: Muscarinic acetylcholine receptor M2 (Homo sapiens) (UniProt P08172); experiment: Displacement of [3H]AF-DX 384 from human recombinant muscarinic M2 receptor expressed in CHO cells; assay type: cell-based; details: concentration not given here
# [17] = biological target: monoamine oxidase-B (MAO-B) (Rattus norvegicus, UniProt P19643); experiment: Inhibition of rat monoamine oxidase-B at 10 uM
# [18] = biological target: Melatonin receptor type 1A (Homo sapiens) (UniProt P48039); experiment: Displacement of [125I]2-iodomelatonin from human recombinant MT1 receptor expressed in CHO cells; assay type: cell-based; details: concentration not given here
# [19] = biological target: Histamine H1 receptor (Homo sapiens) (UniProt P35367); experiment: Displacement of [3H]pyrilamine from human recombinant histamine H1 receptor expressed in HEK293 cells; assay type: cell-based; details: concentration not given here
# Rattus norvegicus [20] = species on record: Rattus norvegicus; experiment: Displacement of [3H]GABA from GABA receptor in rat cerebral cortex; assay type: tissue-based; details: concentration not given here
# [21] = biological target: D(2) dopamine receptor (Homo sapiens) (UniProt P14416); experiment: Displacement of [3H]spiperone from human recombinant dopamine D2S receptor expressed in HEK293 cells; assay type: cell-based; details: concentration not given here
# [22] = biological target: D(1A) dopamine receptor (Homo sapiens) (UniProt P21728); experiment: Displacement of [3H]SCH 23390 from human recombinant dopamine D1 receptor expressed in CHO cells; assay type: cell-based; details: concentration not given here
# [23] = biological target: Beta-2 adrenergic receptor (Homo sapiens) (UniProt P07550); experiment: Displacement of [3H](-)CGP 12177 from human recombinant beta2 receptor expressed in CHO cells; assay type: cell-based; details: concentration not given here
# [24] = biological target: Adenosine receptor A3 (Homo sapiens) (UniProt P0DMS8); experiment: Displacement of [3H]AB-MECA from human recombinant A3 receptor expressed in HEK293 cells; assay type: cell-based; details: concentration not given here
# [25] = biological target: Adenosine receptor A1 (Homo sapiens) (UniProt P30542); experiment: Displacement of [3H]DPCPX from human recombinant A1 receptor expressed in CHO cells; assay type: cell-based; details: concentration not given here
# [26] = biological target: 5-hydroxytryptamine receptor 1A (Homo sapiens) (UniProt P08908); experiment: Displacement of [3H]8-OH-DPAT from human recombinant 5HT1A receptor expressed in HEK293 cells; assay type: cell-based; details: concentration not given here
# [27] = biological target: 5-hydroxytryptamine receptor 3A (Homo sapiens) (UniProt P46098); experiment: Displacement of [3H]BRL 43694 from human recombinant 5HT3 receptor expressed in CHO cells; assay type: cell-based; details: concentration not given here
# [28] = biological target: 5-hydroxytryptamine receptor 5A (Homo sapiens) (UniProt P47898); experiment: Displacement of [3H]LSD from human recombinant 5HT5A receptor expressed in CHO cells; assay type: cell-based; details: concentration not given here
# [29] = biological target: 5-hydroxytryptamine receptor 6 (Homo sapiens) (UniProt P50406); experiment: Displacement of [3H]LSD from human recombinant 5HT6 receptor expressed in CHO cells; assay type: cell-based; details: concentration not given here
# Homo sapiens = species on record: Homo sapiens; experiment: Inhibition of human vasoactive intestinal peptide receptor VPAC1 at 10 uM
# Rattus norvegicus [30] = species on record: Rattus norvegicus; experiment: Displacement of [3H]batrachotoxinin from sodium channel in rat cerebral cortex; assay type: tissue-based; details: concentration not given here
# T1 sequence (Q923Y8 whole entry): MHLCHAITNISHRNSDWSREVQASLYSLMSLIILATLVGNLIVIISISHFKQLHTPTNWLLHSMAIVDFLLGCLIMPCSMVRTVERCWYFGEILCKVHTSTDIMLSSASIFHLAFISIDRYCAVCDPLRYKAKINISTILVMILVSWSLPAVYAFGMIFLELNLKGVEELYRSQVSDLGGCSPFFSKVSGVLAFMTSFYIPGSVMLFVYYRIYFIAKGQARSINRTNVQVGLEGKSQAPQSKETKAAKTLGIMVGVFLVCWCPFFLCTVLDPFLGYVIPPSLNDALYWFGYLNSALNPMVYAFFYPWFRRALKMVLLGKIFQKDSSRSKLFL
# Chain of Histamine H1 receptor (Homo sapiens) (P35367 whole entry): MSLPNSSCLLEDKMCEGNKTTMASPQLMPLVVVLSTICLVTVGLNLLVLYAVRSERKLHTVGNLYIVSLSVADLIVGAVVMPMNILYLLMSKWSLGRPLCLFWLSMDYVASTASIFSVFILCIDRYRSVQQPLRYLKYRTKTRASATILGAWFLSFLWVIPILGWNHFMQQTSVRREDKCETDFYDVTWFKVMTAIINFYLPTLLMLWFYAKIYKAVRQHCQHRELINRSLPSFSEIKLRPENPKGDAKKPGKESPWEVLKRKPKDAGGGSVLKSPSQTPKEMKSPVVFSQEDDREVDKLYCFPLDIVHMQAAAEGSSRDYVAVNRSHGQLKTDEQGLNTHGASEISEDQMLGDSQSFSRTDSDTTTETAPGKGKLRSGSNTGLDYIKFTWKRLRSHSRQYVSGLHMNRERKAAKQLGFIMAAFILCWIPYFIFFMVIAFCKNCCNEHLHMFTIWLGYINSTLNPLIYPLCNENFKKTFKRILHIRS
# Chain of Adenosine receptor A1 (Homo sapiens) (P30542 whole entry): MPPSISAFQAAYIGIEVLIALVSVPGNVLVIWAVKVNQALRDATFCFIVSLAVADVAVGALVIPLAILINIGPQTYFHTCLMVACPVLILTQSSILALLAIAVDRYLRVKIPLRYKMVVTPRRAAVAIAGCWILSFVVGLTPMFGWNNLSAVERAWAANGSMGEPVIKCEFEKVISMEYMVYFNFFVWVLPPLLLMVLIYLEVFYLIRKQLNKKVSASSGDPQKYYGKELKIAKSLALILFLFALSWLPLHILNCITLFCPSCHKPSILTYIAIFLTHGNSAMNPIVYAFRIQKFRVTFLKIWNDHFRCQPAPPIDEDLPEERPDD
# Chain of Beta-2 adrenergic receptor (Homo sapiens) (P07550 whole entry, looked up): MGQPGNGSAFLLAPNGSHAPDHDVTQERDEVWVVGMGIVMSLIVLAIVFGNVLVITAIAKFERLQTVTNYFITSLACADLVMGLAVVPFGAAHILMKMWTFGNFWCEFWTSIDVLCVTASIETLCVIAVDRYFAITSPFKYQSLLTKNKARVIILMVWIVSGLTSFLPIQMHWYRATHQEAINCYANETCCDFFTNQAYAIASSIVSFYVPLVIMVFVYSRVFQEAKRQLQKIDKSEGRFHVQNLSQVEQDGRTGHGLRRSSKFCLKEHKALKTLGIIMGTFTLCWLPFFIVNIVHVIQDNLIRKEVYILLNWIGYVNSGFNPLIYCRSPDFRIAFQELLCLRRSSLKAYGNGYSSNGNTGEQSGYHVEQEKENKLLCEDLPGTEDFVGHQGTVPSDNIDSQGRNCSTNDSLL
# Chain of D(2) dopamine receptor (Homo sapiens) (P14416 whole entry): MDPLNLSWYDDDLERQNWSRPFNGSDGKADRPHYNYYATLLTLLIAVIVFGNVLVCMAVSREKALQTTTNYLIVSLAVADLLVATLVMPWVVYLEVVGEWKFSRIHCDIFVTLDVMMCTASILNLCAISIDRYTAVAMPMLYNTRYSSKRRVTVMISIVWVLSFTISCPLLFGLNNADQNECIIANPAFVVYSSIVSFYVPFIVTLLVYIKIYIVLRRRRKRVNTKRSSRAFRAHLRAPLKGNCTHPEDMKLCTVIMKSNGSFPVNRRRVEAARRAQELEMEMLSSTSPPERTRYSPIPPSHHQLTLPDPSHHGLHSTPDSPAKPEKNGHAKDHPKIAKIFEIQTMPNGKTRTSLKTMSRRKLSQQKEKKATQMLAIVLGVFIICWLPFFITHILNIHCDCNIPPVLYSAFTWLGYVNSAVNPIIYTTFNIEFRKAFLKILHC
# Chain of Trace amine-associated receptor 1 (Rattus norvegicus, UniProt Q923Y9) (Q923Y9 whole entry): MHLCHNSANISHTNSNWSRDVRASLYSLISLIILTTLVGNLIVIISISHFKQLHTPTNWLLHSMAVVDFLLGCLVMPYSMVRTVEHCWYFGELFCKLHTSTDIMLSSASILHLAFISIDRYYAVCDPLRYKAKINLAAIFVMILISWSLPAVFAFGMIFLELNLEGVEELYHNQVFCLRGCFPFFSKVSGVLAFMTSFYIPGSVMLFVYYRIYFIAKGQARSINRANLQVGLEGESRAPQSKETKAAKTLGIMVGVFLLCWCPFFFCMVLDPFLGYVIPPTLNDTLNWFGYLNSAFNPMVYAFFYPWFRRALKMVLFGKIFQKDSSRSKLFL
# Chain of Neuropeptide Y receptor type 1 (Homo sapiens) (P25929 whole entry): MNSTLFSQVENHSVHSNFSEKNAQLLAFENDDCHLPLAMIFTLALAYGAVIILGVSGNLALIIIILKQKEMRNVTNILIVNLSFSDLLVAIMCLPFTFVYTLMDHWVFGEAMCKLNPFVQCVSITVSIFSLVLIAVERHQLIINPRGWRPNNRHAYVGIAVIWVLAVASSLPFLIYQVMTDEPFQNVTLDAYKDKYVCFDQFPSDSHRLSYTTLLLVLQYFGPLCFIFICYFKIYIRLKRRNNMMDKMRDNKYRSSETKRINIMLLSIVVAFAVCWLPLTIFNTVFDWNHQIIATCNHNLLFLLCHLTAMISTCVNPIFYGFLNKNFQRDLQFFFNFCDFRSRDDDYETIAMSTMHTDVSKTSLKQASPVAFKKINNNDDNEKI
# Chain of Mu-type opioid receptor (Homo sapiens) (P35372 whole entry): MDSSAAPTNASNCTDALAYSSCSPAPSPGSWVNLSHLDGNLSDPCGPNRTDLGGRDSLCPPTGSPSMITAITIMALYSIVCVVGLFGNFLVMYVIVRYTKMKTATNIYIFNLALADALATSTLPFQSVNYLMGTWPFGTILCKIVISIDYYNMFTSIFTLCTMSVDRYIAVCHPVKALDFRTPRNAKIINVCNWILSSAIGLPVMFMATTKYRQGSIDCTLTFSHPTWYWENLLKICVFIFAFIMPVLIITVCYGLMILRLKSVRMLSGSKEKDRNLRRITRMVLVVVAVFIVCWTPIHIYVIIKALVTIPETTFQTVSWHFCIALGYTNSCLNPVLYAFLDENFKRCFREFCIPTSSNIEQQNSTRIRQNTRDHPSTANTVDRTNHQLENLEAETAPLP
# Chain of Nociceptin receptor (Homo sapiens) (P41146 whole entry): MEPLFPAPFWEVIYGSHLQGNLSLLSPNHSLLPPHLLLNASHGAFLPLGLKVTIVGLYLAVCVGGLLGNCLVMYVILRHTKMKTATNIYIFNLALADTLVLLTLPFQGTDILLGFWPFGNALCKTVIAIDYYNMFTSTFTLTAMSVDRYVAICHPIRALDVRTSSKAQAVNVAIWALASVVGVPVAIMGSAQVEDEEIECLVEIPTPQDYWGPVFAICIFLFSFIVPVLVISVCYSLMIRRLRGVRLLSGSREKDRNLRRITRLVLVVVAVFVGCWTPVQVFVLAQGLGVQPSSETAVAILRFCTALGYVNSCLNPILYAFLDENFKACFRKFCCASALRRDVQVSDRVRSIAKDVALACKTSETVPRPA
# Chain of D(1A) dopamine receptor (Homo sapiens) (P21728 whole entry): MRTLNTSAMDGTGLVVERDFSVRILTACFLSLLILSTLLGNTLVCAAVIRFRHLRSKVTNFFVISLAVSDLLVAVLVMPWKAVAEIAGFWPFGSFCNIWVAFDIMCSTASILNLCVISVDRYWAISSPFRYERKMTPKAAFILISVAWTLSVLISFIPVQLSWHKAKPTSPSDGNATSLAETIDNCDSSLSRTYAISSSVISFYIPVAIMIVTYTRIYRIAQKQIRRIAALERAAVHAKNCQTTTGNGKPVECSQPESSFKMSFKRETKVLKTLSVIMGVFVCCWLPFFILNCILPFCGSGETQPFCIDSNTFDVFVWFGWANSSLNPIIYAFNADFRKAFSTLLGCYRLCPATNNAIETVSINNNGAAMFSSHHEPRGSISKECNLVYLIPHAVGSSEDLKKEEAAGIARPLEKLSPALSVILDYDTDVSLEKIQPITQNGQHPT
# Chain of Adenosine receptor A3 (Homo sapiens) (P0DMS8 whole entry): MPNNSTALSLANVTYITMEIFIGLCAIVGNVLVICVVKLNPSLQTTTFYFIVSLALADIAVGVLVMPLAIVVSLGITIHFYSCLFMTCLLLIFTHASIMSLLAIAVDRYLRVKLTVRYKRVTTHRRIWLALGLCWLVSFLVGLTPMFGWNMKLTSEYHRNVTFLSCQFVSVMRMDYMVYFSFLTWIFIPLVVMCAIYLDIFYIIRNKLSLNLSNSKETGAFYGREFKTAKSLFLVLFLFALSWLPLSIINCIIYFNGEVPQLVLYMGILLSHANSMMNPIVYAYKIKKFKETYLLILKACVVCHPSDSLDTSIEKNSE
# Chain of 5-hydroxytryptamine receptor 1A (Homo sapiens) (P08908 whole entry): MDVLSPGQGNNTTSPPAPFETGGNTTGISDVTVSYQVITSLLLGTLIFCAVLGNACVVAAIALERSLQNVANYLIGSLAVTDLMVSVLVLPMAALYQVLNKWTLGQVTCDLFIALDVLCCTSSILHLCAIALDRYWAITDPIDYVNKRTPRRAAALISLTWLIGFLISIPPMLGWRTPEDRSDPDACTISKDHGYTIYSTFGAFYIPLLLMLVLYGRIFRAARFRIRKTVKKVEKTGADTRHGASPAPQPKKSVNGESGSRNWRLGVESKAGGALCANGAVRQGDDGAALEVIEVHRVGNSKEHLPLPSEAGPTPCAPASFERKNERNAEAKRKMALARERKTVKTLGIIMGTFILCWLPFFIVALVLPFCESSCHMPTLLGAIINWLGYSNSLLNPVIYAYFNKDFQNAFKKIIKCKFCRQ
compound,measurement,setting,value
CCOc1cccc(NC(=O)c2ccc(N3CCCC3)c(C(F)(F)F)c2)c1,Ki,[1],0.0009 µM
same,IC50,[2],7.49 µM
same,IC50,[3],0.028 µM
same,IC50,[4],4.54 µM
same,Cmax,[5],590 ng/mL
same,bioavailability,[6],74%
same,Kp,[7],0.5
same,Vd,[8],3.7 L/kg
same,inhibition,[9],15%
same,inhibition,[10],42%
same,inhibition,[11],33%
same,inhibition,[12],6%
same,inhibition,[13],4%
same,inhibition,[14],22%
same,inhibition,[15],-10%
same,inhibition,[16],-1%
same,inhibition at 10 µM,[17],39%
same,inhibition,[18],54%
same,inhibition,[19],6%
same,inhibition,Rattus norvegicus [20],10%
same,inhibition,[21],9%
same,inhibition,[22],25%
same,inhibition,[23],6%
same,inhibition,[24],80%
same,inhibition,[25],50%
same,inhibition,[26],4%
same,inhibition,[27],9%
same,inhibition,[28],21%
same,inhibition,[29],7%
same,inhibition,Homo sapiens,13%
same,inhibition,Rattus norvegicus [30],88%
